Screening results as filed in PubChem BioAssay.
Apaf1 inhib – blocks human Apaf-1 apoptosome activity; O14727; reconstituted apoptosome caspase-3 activity, DEVD-Rh110 fluorescence; inhibition, % at 20 µM; actives 0.71% (n = 330,000); AID 489030; active means inhibition of at least 40% at 20 µM;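 further: plate controls were DMSO wells for no effect and DEVD-CHO caspase inhibitor wells for full effect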
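Material: reconstituted apoptosome with Apaf-1, cytochrome c, caspase-9, procaspase-3, dATP; medium: pH 7.5 Hepes buffer with CHAPS, BSA, DTT; also added: cytochrome c and DEVD-Rh110 substrate; timing: 30 min plus 50 min, RT; signal: Rh110 fluorescence intensity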
PAFAH2 FP inh – inhibitors of human PAFAH2. Q99487. recombinant PAFAH2, FP-rhodamine activity probe, fluorescence polarization. inhibition, % at 3.39 µM. actives 0.99% (n = 340,000). AID 492956;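 active means inhibition above the mean over all tested compounds plus 3 SD, cut at about 30% in these data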;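 further: inhibitors block probe labeling of enzyme so polarization drops; 0% = enzyme with DMSO and 100% = wells lacking PAFAH2 protein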
PREPL inh – human PREPL enzyme inhibition | Q4J6C6 | recombinant PREPL, fluorescence polarization activity-based probe | inhibition, % at 5.96 µM | actives 0.68% (n = 320,000); in the data active means inhibition above about 43%;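 further: 0% = enzyme with DMSO and 100% = wells lacking enzyme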
PAFAH1B2 FP inh – PAFAH1B2 (human) inhibition | actives 1.2% (n = 340,000) | recombinant PAFAH1B2, FP-rhodamine activity probe, fluorescence polarization | AID 492953 | inhibition, % at 3.39 µM | P68402;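 active means inhibition above the mean of all tested compounds plus 3 SD, cut at about 24% in these data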;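 further: 0% = enzyme with DMSO and 100% = wells lacking PAFAH1B2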
Target sequence (P68402 whole entry, looked up): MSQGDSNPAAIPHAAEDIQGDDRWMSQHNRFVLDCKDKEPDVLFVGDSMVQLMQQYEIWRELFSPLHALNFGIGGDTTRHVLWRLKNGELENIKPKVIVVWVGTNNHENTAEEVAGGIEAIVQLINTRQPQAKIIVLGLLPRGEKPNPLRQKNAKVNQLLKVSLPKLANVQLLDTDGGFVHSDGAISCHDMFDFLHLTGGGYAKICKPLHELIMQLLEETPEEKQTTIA
PAFAH1B3 FP inh – blocks human PAF acetylhydrolase 1B catalytic subunit 3. inhibition, % at 3.39 µM. actives 0.28% (n = 340,000). AID 492972. recombinant PAFAH1B3, FP-rhodamine probe, fluorescence polarization;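 active means inhibition above the screen-wide average of all tested compounds plus 3 SD, cut at about 25% in these data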;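 further: 0% = enzyme with DMSO only and 100% = wells lacking PAFAH1B3 protein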
Target sequence (Q15102 whole entry, looked up): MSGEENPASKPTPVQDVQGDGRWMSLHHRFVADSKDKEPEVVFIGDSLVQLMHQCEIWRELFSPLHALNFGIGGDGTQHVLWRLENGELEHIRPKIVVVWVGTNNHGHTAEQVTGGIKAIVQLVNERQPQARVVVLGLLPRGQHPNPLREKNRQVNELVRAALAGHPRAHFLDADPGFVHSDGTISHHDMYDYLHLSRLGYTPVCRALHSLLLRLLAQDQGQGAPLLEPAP
pPAFAH FP inh – inhibitors of human plasma PAF acetylhydrolase (pPAFAH); Q13093; recombinant pPAFAH, FP-rhodamine probe fluorescence polarization; inhibition, % at 3.39 µM; actives 1.5% (n = 330,000);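 active means inhibition above the mean inhibition across the screen plus 3 SD, cut at about 25% in these data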;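 further: inhibitors block binding of the rhodamine activity-based probe so polarization drops; 0% = enzyme with DMSO and 100% = wells lacking pPAFAH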
Apaf-1 inh conf2 – Apaf-1 inhibition, single-dose confirmed | shares compounds with Apaf1 inhib | reconstituted apoptosome, caspase-3 DEVD-Rh110 fluorescence | inhibition, % at 20 µM | actives 25% (n = 1,800) | AID 504614;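 active means mean inhibition of at least 40% at 20 µM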;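 further: plate controls were DMSO wells for no effect and DEVD-CHO caspase inhibitor control wells for full effect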
Rh110 interf inh – interferes with Rh110 fluorescence, flagging false Apaf-1 inhibitors; shares compounds with Apaf1 inhib; Rh110 fluorescence interference, quenched caspase reaction; activation (fluorescence interference), % at 20 µM; 1,800 tested, under 10 active; AID 504615;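 active means signal rise of 40% or more at 20 µM, treated as a fluorescence artifact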
Fluor interf inh – shows fluorescence interference in the Apaf-1 inhibitor assay format; shares compounds with Apaf1 inhib; fluorescence interference counterscreen, Apaf-1 assay format; IC50, µM; 460 tested, under 10 active; call rule not given here
PAFAH1B3 conf FP – confirmation of human PAFAH1B3 inhibitors; shares compounds with PAFAH1B3 FP inh; recombinant PAFAH1B3, FP-Rh activity-based probe, fluorescence polarization; inhibition, % at 3.39 µM; actives 30% (n = 390);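 active means average inhibition over triplicate runs above the hit cutoff set in the earlier primary screen, cut at about 25% in these data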;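 further: 0% = enzyme with DMSO and 100% = wells lacking PAFAH1B3 protein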
Active calls of the source: *; ! = not confirmed by another sample. An excerpt weighted towards active compounds, which were near 3.5% of everything screened.

For O=C(COC(=O)C1CCC1)NCc1ccccc1 the results were Apaf1 inhib -1, PAFAH2 FP inh 6, PREPL inh -6, PAFAH1B2 FP inh 3, PAFAH1B3 FP inh -6 and pPAFAH FP inh 8.
`COc1ccc(C)c(-n2c(N)cc(=O)n(Cc3ccccc3)c2=O)c1` gave Apaf1 inhib 2, PAFAH2 FP inh 5, PREPL inh 5, PAFAH1B2 FP inh -2, PAFAH1B3 FP inh 0 and pPAFAH FP inh 6.
Screening COc1cc2c(C#N)c(N3CCCC3)nc(N)c2c(N)n1 returned Apaf1 inhib 84*, PAFAH2 FP inh 12, PREPL inh 12, PAFAH1B2 FP inh 10, PAFAH1B3 FP inh 43*!, pPAFAH FP inh 8, Apaf-1 inh conf2 49*!, Rh110 interf inh 11 and PAFAH1B3 conf FP 11.
For CCCOc1cc2c(C#N)c(N3CCCC3)nc(N)c2c(N)n1 the results were Apaf1 inhib 98*, PAFAH2 FP inh 15, PREPL inh 23, PAFAH1B2 FP inh 10, PAFAH1B3 FP inh 28*, pPAFAH FP inh 7, Apaf-1 inh conf2 73*, Rh110 interf inh 3, Fluor interf inh >100 and PAFAH1B3 conf FP 15.
Screening CC(=O)c1ccc(NC2=C(N3CCOCC3)C(=O)c3ccccc3C2=O)cc1 returned Apaf1 inhib 80*, PAFAH2 FP inh 24, PREPL inh 15, PAFAH1B2 FP inh 4, PAFAH1B3 FP inh 31*, pPAFAH FP inh -8, Apaf-1 inh conf2 46*, Rh110 interf inh 2, Fluor interf inh >100 and PAFAH1B3 conf FP 9.
O=C(CSc1ccccc1)Nc1ccc(N2CCOCC2)cc1 was read as Apaf1 inhib -10, PAFAH2 FP inh -4, PREPL inh 42, PAFAH1B2 FP inh 9, PAFAH1B3 FP inh 13 and pPAFAH FP inh 0.
Screening Cc1nc2ccccc2n1CCOc1ccc(F)cc1 returned Apaf1 inhib -9, PAFAH2 FP inh 0, PAFAH1B2 FP inh -2 and PAFAH1B3 FP inh 5.
Cc1ccccc1-c1cc2c(nn1)-c1ccccc1C2=O was read as Apaf1 inhib 97*, PAFAH2 FP inh 15, PREPL inh 19, PAFAH1B2 FP inh 8, PAFAH1B3 FP inh 34*, pPAFAH FP inh 1, Apaf-1 inh conf2 61*, Rh110 interf inh -7, Fluor interf inh >100 and PAFAH1B3 conf FP 7.
`CC(=O)N(C1=C(N2CCOCC2)C(=O)c2ccccc2C1=O)c1ccc(C(=O)O)cc1` gave Apaf1 inhib 59*, PAFAH2 FP inh 3, PREPL inh -6, PAFAH1B2 FP inh 5, PAFAH1B3 FP inh 26*, pPAFAH FP inh -3, Apaf-1 inh conf2 55*, Rh110 interf inh 8, Fluor interf inh >100 and PAFAH1B3 conf FP 16.
For O=C1C(c2ccccc2)=[N+]([O-])c2ccccc21 the results were Apaf1 inhib 85*, PAFAH2 FP inh 18, PREPL inh 6, PAFAH1B2 FP inh 5, PAFAH1B3 FP inh 28*, pPAFAH FP inh 5, Apaf-1 inh conf2 87*, Rh110 interf inh 1, Fluor interf inh >100 and PAFAH1B3 conf FP 13.
Screening CC(=O)C(C(C)=O)C1(O)C(=O)c2ccccc2C1=O returned Apaf1 inhib 86*, PAFAH2 FP inh -3, PREPL inh 9, PAFAH1B2 FP inh 16, PAFAH1B3 FP inh 34*, pPAFAH FP inh -2, Apaf-1 inh conf2 87*, Rh110 interf inh -2, Fluor interf inh >100 and PAFAH1B3 conf FP 22.
Screening O=c1[nH]c(Nc2ccccc2)cc2ccccc12 returned Apaf1 inhib 96*, PAFAH2 FP inh 2, PREPL inh 15, PAFAH1B2 FP inh 8, PAFAH1B3 FP inh 31*, pPAFAH FP inh -6, Apaf-1 inh conf2 94*, Rh110 interf inh -1, Fluor interf inh >100 and PAFAH1B3 conf FP 18.
CCOC(=O)c1c(S(=O)(=O)NCC(=O)N2CCN(c3cccc(OC)c3)CC2)c(C)n(C)c1C was read as Apaf1 inhib 3, PAFAH2 FP inh 6, PREPL inh 10, PAFAH1B2 FP inh 1, PAFAH1B3 FP inh 6 and pPAFAH FP inh 6.
For O=C(O)c1cccc(NC2=C(n3nnc4ccccc43)C(=O)c3ccccc3C2=O)c1 the results were Apaf1 inhib 58*, PAFAH2 FP inh 3, PREPL inh -1, PAFAH1B2 FP inh 5, PAFAH1B3 FP inh 29*, pPAFAH FP inh -1, Apaf-1 inh conf2 64*, Rh110 interf inh 7, Fluor interf inh >100 and PAFAH1B3 conf FP 17.
For COc1ccc(OC)c(Nc2cc3ccccc3c(=O)[nH]2)c1 the results were Apaf1 inhib 97*, PAFAH2 FP inh 12, PREPL inh 24, PAFAH1B2 FP inh 6, PAFAH1B3 FP inh 38*, pPAFAH FP inh 2, Apaf-1 inh conf2 94*, Rh110 interf inh 5, Fluor interf inh >100 and PAFAH1B3 conf FP 15.
For CC(C)(C)c1ccc(OCc2ccc(C(=O)NN)o2)cc1 the results were Apaf1 inhib 24, PAFAH2 FP inh -2, PREPL inh 9, PAFAH1B2 FP inh 4, PAFAH1B3 FP inh 8 and pPAFAH FP inh 2.
O=C(O)c1ccc(NC2=C(N3CCOCC3)C(=O)c3ccccc3C2=O)cc1 was read as Apaf1 inhib 68*, PAFAH2 FP inh 11, PREPL inh 6, PAFAH1B2 FP inh 8, PAFAH1B3 FP inh 27*, pPAFAH FP inh -7, Apaf-1 inh conf2 51*, Rh110 interf inh -1, Fluor interf inh >100 and PAFAH1B3 conf FP 13.
CNC(=S)n1cnc(N)n1 was read as Apaf1 inhib -2, PAFAH2 FP inh 1, PREPL inh -2, PAFAH1B2 FP inh 5, PAFAH1B3 FP inh 9 and pPAFAH FP inh 0.
For CCOC(=O)c1c(C)oc2c1C(=O)c1ccccc1C2=O the results were Apaf1 inhib 69*, PAFAH2 FP inh 5, PREPL inh 15, PAFAH1B2 FP inh 11, PAFAH1B3 FP inh 30*, pPAFAH FP inh 6, Apaf-1 inh conf2 68*, Rh110 interf inh 2, Fluor interf inh >100 and PAFAH1B3 conf FP 23.
O=C(Nc1ccccc1Cl)c1cccc(NC(=O)c2cccs2)c1 was read as Apaf1 inhib -4, PAFAH2 FP inh -9, PAFAH1B2 FP inh -4 and PAFAH1B3 FP inh 5.
Screening COCn1c(-c2ccc(OC)cc2)nc2ccccc21 returned Apaf1 inhib 9, PAFAH2 FP inh 5, PREPL inh 4, PAFAH1B2 FP inh 2, PAFAH1B3 FP inh 7 and pPAFAH FP inh -4.
